In brackets after ≈: the same amount, converted by molar mass. Square brackets hold non-standard residues; d marks the D form. Peptide text beside a SMILES is read from it. Gly(Nα-4-Cl-benzyl) = O=C(O)CNCc1ccc(Cl)cc1; Gly(N-(CH2)6NH2) = NCCCCCCNCC(=O)O; Gly(N-2-aminoethyl) = NCCNCC(=O)O; Nspe = C[C@H](NCC(=O)O)c1ccccc1; NhArg = N=C(N)NCCCCNCC(=O)O; NPentylGly = CCCCCNCC(=O)O; Nphe = O=C(O)CNCc1ccccc1; Nlys = NCCCCNCC(=O)O
Columns and labels:
[1] = Selectivity index, ratio of ED50 for human HepG2 cells to MIC for Staphylococcus epidermidis clinical isolate; format: toxicity; conditions: read-out: Selectivity Index
[2] = test system: Staphylococcus aureus; assay: Antibacterial activity against Staphylococcus aureus 3R7089 strain Oxford/ATCC 9144 incubated for 16 hrs under shaking condition; format: functional; conditions: 3R7089 strain Oxford/ATCC 9144, 16 h
Summary of the method: (§1)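 Broth microdilution (Andrews method) in Iso-sensitest broth. Overnight cultures are adjusted to A650 0.07 (0.5 McFarland) and diluted ten-fold. Compounds come from 5 mM DMSO stocks, 2-fold serially diluted, final 2–100 μM in a 1:1 inoculum:compound mix. Incubation is 37 °C for 16 h with shaking. MIC is the lowest concentration giving complete growth inhibition, read by absorbance; triplicate.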

[3] = Selectivity index, ratio of ED50 for human HepG2 cells to MIC for Escherichia coli K-12 W3110 ATCC 27325; format: toxicity; conditions: read-out: Selectivity Index
[4] = Cytotoxicity against human HaCaT cells assessed as reduction in cell viability pretreated for 1 hr followed by DMEM addition measured after 24 hrs by alamar blue assay; format: cell-based; conditions: read-out: ED50
Summary of the method: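 HaCaT keratinocytes are grown in DMEM high glucose with 10% FBS and 1% P/S and seeded at 2x10^4 cells/well 24 h before treatment. Compound dilution series run 2–100 µM (5 mM DMSO stocks) in 50 µL for 1 h, then medium is added for 24 h at 37 °C, 5% CO2. alamarBlue is read after 1 h (Ex 540/Em 620). Triplicate, ≥2 occasions; ED50 from dose-response; amphotericin B positive control.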

[5] = Selectivity index, ratio of ED50 for human HaCaT cells to MIC for Staphylococcus epidermidis clinical isolate; format: toxicity; conditions: read-out: Selectivity Index
[6] = Selectivity index, ratio of ED50 for human HepG2 cells to MIC for Pseudomonas aeruginosa PAO1 ATCC 15692; format: toxicity; conditions: read-out: Selectivity Index
[7] = test system: Escherichia coli; assay: Antibacterial activity against Escherichia coli K-12 W3110 ATCC 27325 incubated for 16 hrs under shaking condition; format: functional; conditions: K-12 substr. W3110 ATCC 27325, 16 h; summary of the method: as §1
[8] = Selectivity index, ratio of ED50 for human HepG2 cells to MIC for Staphylococcus aureus 3R7089 strain Oxford/ATCC 9144; format: toxicity; conditions: read-out: Selectivity Index
[9] = Selectivity index, ratio of ED50 for human HaCaT cells to MIC for Escherichia coli K-12 W3110 ATCC 27325; format: toxicity; conditions: read-out: Selectivity Index
[10] = test system: Pseudomonas aeruginosa; assay: Antibacterial activity against Pseudomonas aeruginosa PAO1 ATCC 15692 incubated for 16 hrs under shaking condition; format: functional; conditions: PAO1 ATCC 15692, 16 h; summary of the method: as §1
[11] = Cytotoxicity against human HepG2 cells assessed as reduction in cell viability pretreated for 1 hr followed by DMEM addition measured after 24 hrs by alamar blue assay; format: cell-based; conditions: read-out: ED50
Summary of the method: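 HepG2 cells are kept in DMEM high glucose with 10% heat-inactivated FBS and 1% P/S at 37 °C, 5% CO2, and seeded at 2x10^4 cells/well one day ahead. They are exposed to compounds (100 to 3 µM, from 5 mM DMSO stocks) in 50 µL for 1 h. Medium is then added and cells incubated 24 h. alamarBlue is read after 2 h (Ex 560/Em 600). Triplicate on ≥2 occasions; ED50 from dose-response; DMSO negative control.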

[12] = Selectivity index, ratio of ED50 for human HaCaT cells to MIC for Staphylococcus aureus 3R7089 strain Oxford/ATCC 9144; format: toxicity; conditions: read-out: Selectivity Index
[13] = Selectivity index, ratio of ED50 for human HaCaT cells to MIC for Pseudomonas aeruginosa PAO1 ATCC 15692; format: toxicity; conditions: read-out: Selectivity Index
[14] = test system: Staphylococcus epidermidis; assay: Antibacterial activity against Staphylococcus epidermidis clinical isolate incubated for 16 hrs under shaking condition; format: functional; summary of the method: as §1

| SMILES | MIC [10] | MIC [14] | selectivity ratio [1] | MIC [2] | selectivity ratio [3] | CC50 at 24 h [4] | selectivity ratio [5] | selectivity ratio [6] | MIC [7] | selectivity ratio [8] | selectivity ratio [9] | CC50 at 24 h [11] | selectivity ratio [12] | selectivity ratio [13] |
| --- | --- | --- | --- | --- | --- | --- | --- | --- | --- | --- | --- | --- | --- | --- |
| C[C@@H](c1ccccc1)N(CC(N)=O)C(=O)CN(C(=O)CN(CCCCN)C(=O)CN(C(=O)CN(C(=O)CNCCCCN)[C@@H](C)c1ccccc1)[C@@H](C)c1ccccc1)[C@@H](C)c1ccccc1 (H-[Nlys][Nspe][Nspe][Nlys][Nspe][Nspe]-NH2) | > 100 µM |  | 4 | > 100 µM | 1 | > 100 µM | 4 | 1 | > 100 µM | 1 | 1 | > 100 µM | 1 | 1 |
| C[C@@H](c1ccccc1)N(CC(N)=O)C(=O)CN(C(=O)CN(CCN)C(=O)CN(C(=O)CN(C(=O)CN(CCN)C(=O)CN(C(=O)CN(C(=O)CN(CCN)C(=O)CN(C(=O)CN(C(=O)CNCCN)[C@@H](C)c1ccccc1)[C@@H](C)c1ccccc1)[C@@H](C)c1ccccc1)[C@@H](C)c1ccccc1)[C@@H](C)c1ccccc1)[C@@H](C)c1ccccc1)[C@@H](C)c1ccccc1 (H-[Gly(N-2-aminoethyl)][Nspe][Nspe][Gly(N-2-aminoethyl)][Nspe][Nspe][Gly(N-2-aminoethyl)][Nspe][Nspe][Gly(N-2-aminoethyl)][Nspe][Nspe]-NH2) |  |  | 21 |  |  |  | 13 | 1 | > 100 µM | 21 |  |  | 13 | 1 |
| NCCNCC(=O)N(CC(=O)N(CC(=O)N(CCN)CC(=O)N(CC(=O)N(CC(=O)N(CCN)CC(=O)N(CC(=O)N(CC(N)=O)Cc1ccccc1)Cc1ccccc1)Cc1ccccc1)Cc1ccccc1)Cc1ccccc1)Cc1ccccc1 (H-[Gly(N-2-aminoethyl)][Nphe][Nphe][Gly(N-2-aminoethyl)][Nphe][Nphe][Gly(N-2-aminoethyl)][Nphe][Nphe]-NH2) | > 100 µM | > 100 µM | 1 |  | 1 | > 100 µM | 1 | 1 | > 100 µM | 8 | 1 | > 100 µM | 8 | 1 |
| CCCCCNCC(=O)N(CC(=O)N(CC(=O)N(CCCCN)CC(=O)N(CC(=O)N(CC(=O)N(CCCCN)CC(=O)N(CC(=O)N(CC(=O)N(CCCCN)CC(=O)N(CC(=O)N(CC(N)=O)[C@@H](C)c1ccccc1)[C@@H](C)c1ccccc1)C(C)c1ccccc1)[C@@H](C)c1ccccc1)[C@@H](C)c1ccccc1)[C@@H](C)c1ccccc1)C(C)c1ccccc1)[C@@H](C)c1ccccc1 (single isomer, unassigned) |  |  | 8 | 2 µM (≈ 3.64 µg/mL) |  | 12 µM | 6 |  | 50 µM (≈ 90.9 µg/mL) | 8 |  | 15 µM | 6 |  |
| CCCCCNCC(=O)N(CC(=O)N(CC(=O)N(CCCCNC(=N)N)CC(=O)N(CC(=O)N(CC(=O)N(CCCCC)CC(=O)N(CC(=O)N(CC(=O)N(CCCCNC(=N)N)CC(=O)N(CC(=O)N(CC(N)=O)[C@@H](C)c1ccccc1)[C@@H](C)c1ccccc1)[C@@H](C)c1ccccc1)[C@@H](C)c1ccccc1)[C@@H](C)c1ccccc1)[C@@H](C)c1ccccc1)[C@@H](C)c1ccccc1)[C@@H](C)c1ccccc1 (H-[NPentylGly][Nspe][Nspe][NhArg][Nspe][Nspe][NPentylGly][Nspe][Nspe][NhArg][Nspe][Nspe]-NH2) | > 100 µM |  | 4 |  |  |  | 5 |  | > 100 µM | 8 |  |  | 10 |  |
| COc1ccc(CN(CC(N)=O)C(=O)CN(Cc2ccc(OC)cc2)C(=O)CN(CCCCN)C(=O)CN(Cc2ccc(OC)cc2)C(=O)CN(Cc2ccc(OC)cc2)C(=O)CN(CCCCN)C(=O)CN(Cc2ccc(OC)cc2)C(=O)CN(Cc2ccc(OC)cc2)C(=O)CN(CCCCN)C(=O)CN(Cc2ccc(OC)cc2)C(=O)CN(Cc2ccc(OC)cc2)C(=O)CNCCCCN)cc1 | > 100 µM |  | 50 |  | 1 |  | 21 | 1 | > 100 µM | 33 | 0 | > 100 µM | 14 | 0 |
| CC(c1ccccc1)N(CC(=O)N(CCCCN)CC(=O)N(CC(=O)N(CC(=O)N(CCCCN)CC(=O)N(CC(=O)N(CC(N)=O)[C@@H](C)c1ccccc1)[C@@H](C)c1ccccc1)Cc1ccc(F)cc1)Cc1ccc(F)cc1)C(=O)CN(C(=O)CN(CCCCN)C(=O)CN(Cc1ccc(F)cc1)C(=O)CN(Cc1ccc(F)cc1)C(=O)CNCCCCN)[C@@H](C)c1ccccc1 (single isomer, unassigned) | 50 µM (≈ 91.8 µg/mL) | 1 µM (≈ 1.84 µg/mL) | 55 | 2 µM (≈ 3.67 µg/mL) | 9 | > 100 µM | 100 |  | 6 µM (≈ 11 µg/mL) | 28 | 13 | 55 µM | 50 | 2 |

More lines, main results first:

| MIC [10] | MIC [14] | SMILES | selectivity ratio [1] | MIC [2] | selectivity ratio [3] | CC50 at 24 h [4] | selectivity ratio [5] | selectivity ratio [6] | MIC [7] | selectivity ratio [8] | selectivity ratio [9] | CC50 at 24 h [11] | selectivity ratio [12] | selectivity ratio [13] |
| --- | --- | --- | --- | --- | --- | --- | --- | --- | --- | --- | --- | --- | --- | --- |
| > 100 µM |  | NCCCCNCC(=O)N(CC(=O)N(CC(=O)N(CCCCN)CC(=O)N(CC(=O)N(CC(=O)N(CCCCN)CC(=O)N(CC(=O)N(CC(=O)N(CCCCN)CC(=O)N(CC(=O)N(CC(N)=O)Cc1ccc(Cl)cc1)Cc1ccc(Cl)cc1)Cc1ccc(Cl)cc1)Cc1ccc(Cl)cc1)Cc1ccc(Cl)cc1)Cc1ccc(Cl)cc1)Cc1ccc(Cl)cc1)Cc1ccc(Cl)cc1 (H-[Nlys][Gly(Nα-4-Cl-benzyl)][Gly(Nα-4-Cl-benzyl)][Nlys][Gly(Nα-4-Cl-benzyl)][Gly(Nα-4-Cl-benzyl)][Nlys][Gly(Nα-4-Cl-benzyl)][Gly(Nα-4-Cl-benzyl)][Nlys][Gly(Nα-4-Cl-benzyl)][Gly(Nα-4-Cl-benzyl)]-NH2) | 4 |  |  |  | 3 |  | > 100 µM | 1 |  |  | 1 |  |
| > 100 µM | 2 µM (≈ 3.64 µg/mL) | CCCCCN(CC(=O)N(CC(=O)N(CC(=O)N(CCCCN)CC(=O)N(CC(=O)N(CC(N)=O)[C@@H](C)c1ccccc1)[C@@H](C)c1ccccc1)C(C)c1ccccc1)[C@@H](C)c1ccccc1)C(=O)CN(C(=O)CN(C(=O)CN(CCCCN)C(=O)CN(C(=O)CN(C(=O)CNCCCCN)[C@@H](C)c1ccccc1)C(C)c1ccccc1)[C@@H](C)c1ccccc1)C(C)c1ccccc1 (single isomer, unassigned) | 11 | 6 µM (≈ 10.9 µg/mL) |  | 20 µM | 10 |  | > 100 µM | 4 |  | 22 µM | 3 |  |
| > 100 µM | 1 µM (≈ 1.82 µg/mL) | CCCCCNCC(=O)N(CC(=O)N(CC(=O)N(CCCCC)CC(=O)N(CC(=O)N(CC(=O)N(CCCCN)CC(=O)N(CC(=O)N(CC(=O)N(CCCCN)CC(=O)N(CC(=O)N(CC(N)=O)[C@@H](C)c1ccccc1)[C@@H](C)c1ccccc1)C(C)c1ccccc1)[C@@H](C)c1ccccc1)C(C)c1ccccc1)[C@@H](C)c1ccccc1)C(C)c1ccccc1)[C@@H](C)c1ccccc1 (single isomer, unassigned) | 18 | 2 µM (≈ 3.63 µg/mL) |  | 20 µM | 20 |  | > 100 µM | 9 |  | 18 µM | 10 |  |
| > 100 µM | 3 µM (≈ 4.11 µg/mL) | NCCCCCCNCC(=O)N(CC(=O)N(CC(=O)N(CCCCCCN)CC(=O)N(CC(=O)N(CC(=O)N(CCCCCCN)CC(=O)N(CC(=O)N(CC(N)=O)Cc1ccccc1)Cc1ccccc1)Cc1ccccc1)Cc1ccccc1)Cc1ccccc1)Cc1ccccc1 (H-[Gly(N-(CH2)6NH2)][Nphe][Nphe][Gly(N-(CH2)6NH2)][Nphe][Nphe][Gly(N-(CH2)6NH2)][Nphe][Nphe]-NH2) | 33 | 6 µM (≈ 8.21 µg/mL) | 2 | > 100 µM | 33 | 1 |  | 17 | 2 | > 100 µM | 17 | 1 |
